Source: ChEMBL document CHEMBL4257575, “Discovery of Novel Flavonoid Dimers To Reverse Multidrug Resistance Protein 1 (MRP1, ABCC1) Mediated Drug Resistance in Cancers Using a High Throughput Platform with "Click Chemistry"” (J Med Chem, 2018)

Columns and labels:
Format in all cases: cell-based
[1] = target: T1, Multidrug resistance-associated protein 1 (Homo sapiens, UniProt P33527); experiment: Inhibition of MRP1 in human 2008/MRP1 cells assessed as potentiation of doxorubicin-induced cytotoxicity by measuring cell survival at 2 uM after 5 days by MTS assay relative to control; details: 120 h
T1 sequence (P33527 whole entry): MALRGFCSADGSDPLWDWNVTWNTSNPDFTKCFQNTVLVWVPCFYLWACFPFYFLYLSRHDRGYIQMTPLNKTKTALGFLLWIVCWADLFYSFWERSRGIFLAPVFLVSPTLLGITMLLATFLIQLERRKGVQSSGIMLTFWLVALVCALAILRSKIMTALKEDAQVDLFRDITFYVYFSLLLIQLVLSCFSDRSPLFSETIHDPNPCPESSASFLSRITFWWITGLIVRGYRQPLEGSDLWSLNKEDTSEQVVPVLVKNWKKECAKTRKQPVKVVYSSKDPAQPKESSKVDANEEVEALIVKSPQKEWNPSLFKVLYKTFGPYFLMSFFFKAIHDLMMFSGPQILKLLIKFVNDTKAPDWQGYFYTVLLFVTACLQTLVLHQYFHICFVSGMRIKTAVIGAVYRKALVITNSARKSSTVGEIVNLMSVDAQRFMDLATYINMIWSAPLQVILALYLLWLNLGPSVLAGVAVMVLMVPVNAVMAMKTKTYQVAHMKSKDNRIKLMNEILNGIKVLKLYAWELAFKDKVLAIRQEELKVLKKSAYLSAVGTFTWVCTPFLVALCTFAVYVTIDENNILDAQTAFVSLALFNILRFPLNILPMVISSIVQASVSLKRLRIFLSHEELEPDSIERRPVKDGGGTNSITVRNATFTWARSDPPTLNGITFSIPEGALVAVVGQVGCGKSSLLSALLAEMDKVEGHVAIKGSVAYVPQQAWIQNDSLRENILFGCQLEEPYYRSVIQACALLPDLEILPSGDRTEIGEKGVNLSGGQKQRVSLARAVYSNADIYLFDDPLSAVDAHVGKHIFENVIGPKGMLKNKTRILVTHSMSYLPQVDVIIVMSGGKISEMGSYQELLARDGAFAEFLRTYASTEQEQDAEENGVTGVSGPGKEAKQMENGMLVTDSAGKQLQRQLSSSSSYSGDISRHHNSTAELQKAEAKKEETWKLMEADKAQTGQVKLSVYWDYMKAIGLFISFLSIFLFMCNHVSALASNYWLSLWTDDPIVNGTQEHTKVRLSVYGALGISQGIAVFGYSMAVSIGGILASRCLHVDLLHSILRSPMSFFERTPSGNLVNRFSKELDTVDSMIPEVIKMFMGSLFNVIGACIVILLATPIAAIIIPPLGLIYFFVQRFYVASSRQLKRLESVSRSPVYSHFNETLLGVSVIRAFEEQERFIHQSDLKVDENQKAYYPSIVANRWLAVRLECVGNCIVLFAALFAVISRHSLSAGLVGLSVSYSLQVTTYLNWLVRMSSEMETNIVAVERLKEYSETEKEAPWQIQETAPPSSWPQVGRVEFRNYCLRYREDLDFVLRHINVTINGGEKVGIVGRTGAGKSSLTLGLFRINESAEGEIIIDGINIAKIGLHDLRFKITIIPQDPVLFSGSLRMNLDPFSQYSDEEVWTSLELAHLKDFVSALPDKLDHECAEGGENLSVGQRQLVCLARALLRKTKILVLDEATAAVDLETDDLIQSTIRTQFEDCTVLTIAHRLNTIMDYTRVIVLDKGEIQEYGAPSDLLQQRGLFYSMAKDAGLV
Outline: (§1)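 2008/MRP1 cells (retroviral human MRP1 transfectant; RPMI 1640, 10% FBS) at 4,000 per well, with 100 nM doxorubicin plus crude, unpurified click products in DMSO: 2 µM in the primary screen, 1 µM in the secondary. Incubated 5 days at 37 °C. MTS/PMS added for 2 h at 37 °C, absorbance read at 490 nm. % survival is relative to wells without DOX or product. Run in triplicate, at least three experiments.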

[2] = target: T1, Multidrug resistance-associated protein 1; experiment: Inhibition of MRP1 in human 2008/MRP1 cells assessed as potentiation of doxorubicin-induced cytotoxicity by measuring cell survival at 1 uM after 5 days by MTS assay relative to control; details: 120 h; outline: as §1
[3] = Cytotoxicity against human 2008/MRP1 cells assessed as cell survival at 2 uM after 5 days by MTS assay relative to control; details: read-out: Survival

SMILES | Survival [1] [%] | Survival [2] [%] | viability at 120 h, 2 µM [3] [%]
O=c1cc(-c2ccccc2)oc2cc(OCCOCc3cn(CCOCCOc4ccc(-c5oc6ccccc6c(=O)c5OCc5ccccc5)cc4)nn3)ccc12 | 46 | 56 | 85
O=c1[nH]c(-c2ccc(OCCCc3cn(CCOCCOc4ccc5c(=O)cc(-c6ccccc6)oc5c4)nn3)cc2)nc2ccccc12 | 49 | 70 | 65
O=c1cc(-c2ccc(OCCCc3cn(CCOCCOc4ccc(-c5cc(=O)c6cc(F)ccc6o5)cc4)nn3)cc2)oc2ccccc12 | 39 | – | 43
O=C1c2ccccc2C(=O)N1CCc1cn(CCOCCOCCOc2ccc(-c3cc(=O)c4cc(F)ccc4o3)cc2)nn1 | 28 | – | 10
O=c1cc(-c2ccc(OCCOCCOCCn3cc(CN(Cc4ccccc4)Cc4cn(CCOCCOCCOc5ccc(-c6cc(=O)c7ccccc7o6)cc5)nn4)nn3)cc2)oc2ccccc12 | 29 | – | 49
COc1cccc(COc2c(-c3ccc(OCCCCc4cn(CCOCCOCCOc5ccc(-c6cc(=O)c7cc(C)ccc7o6)cc5)nn4)cc3)oc3ccccc3c2=O)c1 | 46 | – | 50
CCc1ccc(O)c(C(=O)/C=C/c2ccc(OCCCCc3cn(CCOCCOc4ccc(-c5cc(=O)c6ccccc6o5)cc4)nn3)cc2)c1 | 40 | 66 | 95
O=C1c2ccccc2C(=O)N1CCc1cn(CCOCCOc2ccc(-c3cc(=O)c4ccccc4o3)cc2)nn1 | 37 | – | 18
Cc1ccc2oc(-c3ccc(OCCCCc4cn(CCOCCOCCOc5ccc(-c6cc(=O)c7ccccc7o6)cc5)nn4)cc3)cc(=O)c2c1 | 39 | – | 68
COc1cccc(COc2c(-c3ccc(OCCCCc4cn(CCOCCOc5ccc(-c6cc(=O)c7ccccc7o6)cc5)nn4)cc3)oc3ccccc3c2=O)c1 | 40 | – | 63
O=C1c2ccccc2C(=O)N1CCc1cn(CCOCCOc2ccc(-c3cc(=O)c4cc(F)ccc4o3)cc2)nn1 | 39 | – | 14
O=C1c2ccccc2C(=O)N1CCc1cn(CCOCCOCCOc2ccc3c(=O)cc(-c4ccccc4)oc3c2)nn1 | 41 | – | 23
O=C1c2ccccc2C(=O)N1CCc1cn(CCOc2cccc3c(=O)cc(-c4ccccc4)oc23)nn1 | 37 | – | 11
COc1cccc(COc2c(-c3ccc(OCCCCc4cn(CCOCCOCCOc5ccc(-c6oc7ccccc7c(=O)c6OCc6ccccc6)cc5)nn4)cc3)oc3ccccc3c2=O)c1 | 33 | – | 53
O=C1c2ccccc2C(=O)N1CCc1cn(CCOCCOCCOc2ccc(-c3oc4ccccc4c(=O)c3OCc3ccccc3)cc2)nn1 | 34 | – | 16
O=c1cc(-c2ccc(OCCCc3cn(CCOCCOCCOc4ccc(-c5cc(=O)c6cc(F)ccc6o5)cc4)nn3)cc2)oc2ccccc12 | 46 | – | 44
O=C1c2ccccc2C(=O)N1CCc1cn(CCOCCOCCOc2ccc(-c3cc(=O)c4ccccc4o3)cc2)nn1 | 28 | – | 4
O=c1cc(-c2ccccc2)oc2cc(OCCOCCOCCn3cc(CCCOc4ccc(-c5cc(=O)c6cc(F)ccc6o5)cc4)nn3)ccc12 | 40 | – | 105
CCc1ccc(O)c(C(=O)/C=C/c2ccc(OCCCCc3cn(CCOCCOc4ccc(-c5cc(=O)c6cc(F)ccc6o5)cc4)nn3)cc2)c1 | 80 | – | –
C#CCCCCOc1ccc(/C=C/C(=O)c2cc(CC)ccc2O)cc1 | 103 | – | –
Cc1ccc2oc(-c3ccc(OCCOCCOCCn4cc(CCCCOc5ccc(/C=C/C(=O)c6ccccc6O)cc5)nn4)cc3)cc(=O)c2c1 | 61 | – | –
[N-]=[N+]=NCCOCCOCCOc1ccc(-c2oc3ccccc3c(=O)c2OCc2ccccc2)cc1 | 74 | – | –

SMILES | Survival [1] [%] | Survival [2] [%] | viability at 120 h, 2 µM [3] [%]
O=c1cc(-c2ccc(OCCCc3cn(CCOCCOc4ccc5c(=O)cc(-c6ccccc6)oc5c4)nn3)cc2)oc2ccccc12 | 39 | – | 39
O=C1c2ccccc2C(=O)N1CCc1cn(CCOCCOc2ccc(-c3oc4ccccc4c(=O)c3OCc3ccccc3)cc2)nn1 | 57 | – | –
COCOc1cc(OCc2ccccc2)c2c(=O)cc(-c3ccc(OCCCc4cn(CCOCCOc5ccc(-c6cc(=O)c7cc(F)ccc7o6)cc5)nn4)cc3)oc2c1 | 63 | – | –
O=c1cc(-c2ccccc2)oc2cc(OCCOCc3cn(CCOCCOc4ccc(-c5cc(=O)c6cc(F)ccc6o5)cc4)nn3)ccc12 | 54 | – | –
O=c1cc(-c2ccc(OCCCc3cn(CCOCCOc4ccc(-c5oc6ccccc6c(=O)c5OCc5ccccc5)cc4)nn3)cc2)oc2cc(F)ccc12 | 60 | – | –
O=c1cc(-c2ccc(OCCCc3cn(CCOc4cccc5c(=O)cc(-c6ccccc6)oc45)nn3)cc2)oc2ccccc12 | 69 | – | –
Cc1ccc2oc(-c3ccc(OCCOCCOCCn4cc(CCN5C(=O)c6ccccc6C5=O)nn4)cc3)cc(=O)c2c1 | 81 | – | –
O=c1cc(-c2ccccc2)oc2cc(OCCCCc3cn(CCOCCOCCOc4ccc5c(=O)cc(-c6ccccc6)oc5c4)nn3)ccc12 | 61 | – | –
O=c1cc(-c2ccc(OCCOCCn3cc(CN(Cc4ccccc4)Cc4cn(CCOCCOc5ccc(-c6cc(=O)c7cc(F)ccc7o6)cc5)nn4)nn3)cc2)oc2ccc(F)cc12 | 70 | – | –
COc1cccc(COc2c(-c3ccc(OCCCCc4cn(CCOCCOc5ccc6c(=O)cc(-c7ccccc7)oc6c5)nn4)cc3)oc3ccccc3c2=O)c1 | 56 | – | –
O=c1cc(-c2ccc(OCCCc3cn(CCOCCOc4ccc(-c5cc(=O)c6cc(F)ccc6o5)cc4)nn3)cc2)oc2ccc(F)cc12 | 74 | – | –
COc1cccc(COc2c(-c3ccc(OCCOCCn4cc(CCCOc5ccc6c(=O)cc(-c7ccccc7)oc6c5)nn4)cc3)oc3ccccc3c2=O)c1 | 78 | – | –
O=c1cc(-c2ccc(OCCCc3cn(CCOCCOc4ccc(-c5oc6ccccc6c(=O)c5OCc5ccccc5)cc4)nn3)cc2)oc2ccc(F)cc12 | 97 | – | –
C#CCCCCOc1ccc(/C=C/C(=O)c2ccc(F)cc2O)cc1 | 99 | – | –
O=c1c(OCc2ccccc2)c(-c2cccc(OCCOCCn3cc(CN4CCN(Cc5cn(CCOCCOc6cccc(-c7oc8ccccc8c(=O)c7OCc7ccccc7)c6)nn5)CC4)nn3)c2)oc2ccccc12 | 84 | – | –
C#CCOCCOc1ccc2c(=O)cc(-c3ccccc3)oc2c1 | 98 | – | –
Cc1ccc2oc(-c3ccc(OCCOCCOCCn4cc(CCCOc5ccc(-c6nc7ccccc7c(=O)[nH]6)cc5)nn4)cc3)cc(=O)c2c1 | 72 | – | –
O=c1cc(-c2ccc(OCCOCCn3cc(CN(Cc4cn(CCOCCOc5ccc(-c6cc(=O)c7ccccc7o6)cc5)nn4)Cc4cn(CCOCCOc5ccc(-c6cc(=O)c7ccccc7o6)cc5)nn4)nn3)cc2)oc2ccccc12 | 82 | – | –
O=C(/C=C/c1ccc(OCCCCc2cn(CCOc3cccc4c(=O)cc(-c5ccccc5)oc34)nn2)cc1)c1ccc(F)cc1O | 73 | – | –
O=c1cc(-c2ccccc2)oc2cc(OCCOCc3cn(CCOCCOc4cccc(-c5oc6ccccc6c(=O)c5OCc5ccccc5)c4)nn3)ccc12 | 77 | – | –
CCc1ccc(O)c(C(=O)/C=C/c2ccc(OCCCCc3cn(CCOCCOCCOc4ccc(-c5cc(=O)c6cc(F)ccc6o5)cc4)nn3)cc2)c1 | 67 | – | –
